Test results from article PMC3690436 (Journal of nuclear medicine : official publication, Society …, 2009).
Values belong to the compound of their own block, whether it stands above or below them.

Experiments:
[1] = Tolerability of tariquidar in healthy volunteers; format: in vivo, human; details: 2 mg/kg BW i.v., 5 healthy male subjects
[2] = Arterial blood and metabolite analysis of; format: in vivo, human; details: 2 mg/kg i.v.
[3] = cited from earlier work
[4] = humans; ref Ulrich Elben, written communication, 2008; cited from earlier work
P-gp [5] = target: T1, P-gp (Homo sapiens, UniProt P08183); experiment: Rhodamine-123 efflux assay in peripheral white blood cells; format: cell-based
Procedure, shortened: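 Fresh whole blood (18 mL) was drawn from each of the 5 volunteers before dosing. Isolated white blood cells were incubated at 37°C with Rh-123 (0.2 μg/mL) and 10 dilutions of test compound in DMSO (final 0.01 nM–1 μM), in duplicate. Rh-123 accumulation (mean fluorescence per cell) was read by FACS. EC50 came from hyperbolic dose-response fits, given as mean±SD over the 5 donors.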

P-gp [6] = details: in vitro; cited from earlier work
P-gp [7] = target: T1, P-gp; details: cited from earlier work
P-gp [8] = details: rats, cited from earlier work
[9] = target: P-gp at the human blood-brain barrier (Homo sapiens, UniProt P08183)
[10] = Tariquidar concentration in venous plasma by LC/MS; format: in vivo, human
MRP1 = details: cited from earlier work
P-gp [11] = details: non-human primates, infusion of 20 mg/kg/2 hr; cited from earlier work

T1 sequence (P08183 whole entry): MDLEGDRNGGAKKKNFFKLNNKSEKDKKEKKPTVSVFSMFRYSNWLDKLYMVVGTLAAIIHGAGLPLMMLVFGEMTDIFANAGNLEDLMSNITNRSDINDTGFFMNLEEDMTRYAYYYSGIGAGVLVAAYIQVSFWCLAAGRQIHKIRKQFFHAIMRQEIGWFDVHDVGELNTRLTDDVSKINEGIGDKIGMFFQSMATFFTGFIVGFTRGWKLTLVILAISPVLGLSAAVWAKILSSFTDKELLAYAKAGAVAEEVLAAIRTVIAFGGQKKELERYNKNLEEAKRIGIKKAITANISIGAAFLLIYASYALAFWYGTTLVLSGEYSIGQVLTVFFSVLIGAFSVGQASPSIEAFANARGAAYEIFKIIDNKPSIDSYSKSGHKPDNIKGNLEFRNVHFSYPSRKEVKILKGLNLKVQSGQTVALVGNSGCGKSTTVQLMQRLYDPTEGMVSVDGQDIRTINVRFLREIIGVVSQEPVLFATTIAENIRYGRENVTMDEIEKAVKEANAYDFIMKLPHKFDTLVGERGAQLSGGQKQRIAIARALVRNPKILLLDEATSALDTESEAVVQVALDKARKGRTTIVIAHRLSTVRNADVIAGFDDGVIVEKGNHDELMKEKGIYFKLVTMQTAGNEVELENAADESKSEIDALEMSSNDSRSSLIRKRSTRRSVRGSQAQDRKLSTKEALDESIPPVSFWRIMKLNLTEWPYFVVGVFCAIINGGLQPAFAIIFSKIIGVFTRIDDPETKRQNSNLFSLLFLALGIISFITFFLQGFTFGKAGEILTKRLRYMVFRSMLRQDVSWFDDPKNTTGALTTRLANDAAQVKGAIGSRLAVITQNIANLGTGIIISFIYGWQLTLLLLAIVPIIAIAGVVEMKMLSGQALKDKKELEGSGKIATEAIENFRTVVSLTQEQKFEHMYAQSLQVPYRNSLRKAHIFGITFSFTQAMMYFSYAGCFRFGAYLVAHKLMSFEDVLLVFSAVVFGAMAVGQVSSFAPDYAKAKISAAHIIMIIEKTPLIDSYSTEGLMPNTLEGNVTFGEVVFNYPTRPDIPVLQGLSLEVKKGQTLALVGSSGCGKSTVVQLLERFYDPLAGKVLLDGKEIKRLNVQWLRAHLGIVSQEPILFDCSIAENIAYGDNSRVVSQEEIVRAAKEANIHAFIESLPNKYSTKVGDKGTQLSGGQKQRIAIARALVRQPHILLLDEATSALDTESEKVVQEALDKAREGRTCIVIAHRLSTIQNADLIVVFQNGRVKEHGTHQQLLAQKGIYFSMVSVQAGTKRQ
P-gp at the human blood-brain barrier, sequence (P08183 whole entry): as above

- Influence of tariquidar on the metabolism of (R)-11C-verapamil [2]: did not have significant influence
- EC50 (P-gp [5]): 0.773 nM
- Maximum increase of brain radioactivity versus baseline (t=40 min) ([9]; scan 1, at 5 min after end of tariquidar infusion (t=75 min), 2 mg/kg i.v.): +74%
- Increase of brain radioactivity versus baseline (t=40 min) ([9]; scan 1, at 35 min after end of tariquidar infusion (t=115 min), on average): +10%
- Plasma concentration of tariquidar during the second PET scan ([10]; 200-240 min after start of infusion, 2 mg/kg i.v., mean±SD): 490 ± 166 ng/mL
- Plasma concentration relative to EC50 for inhibition of Rh-123 efflux ([10]; at 24 h after tariquidar infusion): 424 fold
- Concentration of unbound tariquidar in plasma ([10]; at the time of the second scan, corrected for 99.5% protein binding): 2.45 ± 0.83 ng/mL
- Plasma concentration relative to EC50 for inhibition of Rh-123 efflux ([10]; during second PET scan): 980 fold
- concentration at 24 h ([10]; male, human, plasma, intravenous, 2 mg/kg): 212 ± 24 ng/mL
SMILES: COc1cc2c(cc1OC)CN(CCc1ccc(NC(=O)c3cc(OC)c(OC)cc3NC(=O)c3cnc4ccccc4c3)cc1)CC2 [tariquidar, Tariquidar]
- Mild adverse events possibly related to study medication [1]: mild hypotension, headache and nausea, each in one patient and dizziness in 2 patients
- Tolerability [1]: well tolerated without occurrence of severe or serious adverse events
- Tariquidar-related material in plasma existing as unchanged parent compound ([3]; monkey plasma): > 95%
- Elimination half-life ([3]; monkey): 5 h
- Binding to plasma proteins [4]: 99.5%
- Duration of P-gp inhibitory effect after removal from the incubation medium (P-gp [6]): up to 22 h
- CNS activity of loperamide (reduction in pupil diameter) after inhibitor (P-gp [7]; humans, tariquidar 2 mg/kg BW): not affected
- Plasma tariquidar concentration at the time of the PET scan (P-gp [8]; 15 mg/kg): about 1,400 ng/mL
- Increase of (R)-11C-verapamil DVs (P-gp [8]; plasma tariquidar levels about 500 ng/mL): 3-4 fold
- Increase of the (R)-11C-verapamil DV (P-gp [8]; tariquidar 15 mg/kg): 12 fold
- Inhibition of MRP1 (MRP1): does not inhibit

SMILES: C=C[C@H]1C[N@@]2CC[C@H]1C[C@@H]2[C@@H](O)c1ccnc2ccc(OC)cc12 [quinidine]
- CNS pharmacologic effect of loperamide when inhibitor co-administered (P-gp [7]; 8 healthy volunteers): caused respiratory depression

SMILES: C/C=C/C[C@@H](C)C(=O)[C@H]1C(=O)N[C@@H](C(C)C)C(=O)N(C)CC(=O)N(C)[C@@H](CC(C)C)C(=O)N[C@@H](C(C)C)C(=O)N(C)[C@@H](CC(C)C)C(=O)N[C@@H](C)C(=O)N[C@H](C)C(=O)N(C)[C@@H](CC(C)C)C(=O)N(C)[C@@H](CC(C)C)C(=O)N(C)[C@@H](C(C)C)C(=O)N1C [valspodar]
- Increase of brain uptake of racemic 11C-verapamil (P-gp [11]): 4.61 fold
